Most compounds without a hit are left out; they make up all but 2% or so of the library.
FLuc stim CS – FLuc activators, initial screening, artefact control for FLuc-dependent activation tests, biochemical, ATPlite luminescence | ATPlite luciferase biochemical, 10 min; 0 = ATP-free wells, 1 = DMSO control | activation factor at 10 µM | 200,000 tested, under 10 active;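 active means luciferase activation factor, scaled between plate controls, of at least 2 with compound at 10 µM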
Target sequence (P08659 whole entry, looked up): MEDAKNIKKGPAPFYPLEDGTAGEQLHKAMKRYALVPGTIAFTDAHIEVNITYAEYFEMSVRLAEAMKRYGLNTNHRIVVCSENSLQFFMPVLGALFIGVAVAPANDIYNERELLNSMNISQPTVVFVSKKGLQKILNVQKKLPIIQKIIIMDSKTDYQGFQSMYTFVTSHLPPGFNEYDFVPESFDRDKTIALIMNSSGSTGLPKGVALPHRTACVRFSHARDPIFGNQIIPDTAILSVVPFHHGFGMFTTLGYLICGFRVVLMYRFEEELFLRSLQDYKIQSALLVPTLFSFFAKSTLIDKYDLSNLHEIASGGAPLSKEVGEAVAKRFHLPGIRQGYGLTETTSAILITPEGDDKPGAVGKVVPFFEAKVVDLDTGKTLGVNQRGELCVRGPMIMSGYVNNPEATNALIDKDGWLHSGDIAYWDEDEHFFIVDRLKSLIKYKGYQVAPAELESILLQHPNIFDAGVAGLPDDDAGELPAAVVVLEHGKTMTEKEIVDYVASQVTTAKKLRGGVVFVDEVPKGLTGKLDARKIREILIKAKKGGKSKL
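System: cell-free luciferase reagent; medium: PBS as buffer for the ATP substrate; doses: test compounds dosed from 2 mM stocks in 100% DMSO; incubation: 10 min, room temperature; measured by: luminescence from luciferase reaction; read-out: luciferase activation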
HSP90 refold inh – HSP90 inhibitors, primary screen, cell lysate, luminescence; Heat shock protein HSP 90 (rabbit reticulocyte lysate; luciferase refolding); Rabbit reticulocyte lysate, luciferase refolding luminescence, 3 h; inhibition, % at 5.6 µM; 290,000 compounds, 0.91% hits; AID 1789, 2009;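 active means inhibition above the screen-wide mean plus 3 SD, computed separately per campaign, cut at about 16% in these data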;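 further: inhibitors lower the luminescence because luciferase stays unfolded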
C8 TRAIL sens – viability loss with TRAIL in NB7+C8 cells, primary screen, TRAIL sensitizer project, cell-based, ATPlite luminescence | inhibition (viability loss, TRAIL sensitization), % at 10 µM | 360,000 compounds, 1% hits;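 active means compounds causing at least 50% loss of cell viability in the single-dose screen, relative to plate controls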
FLuc inhib CS – firefly luciferase enzyme inhibitors, primary screen, artefact control for luciferase-based inhibitor screens, biochemical, luminescence, ATPLite; Luciferin 4-monooxygenase (Photinus pyralis), P08659; 10 min; inhibition, % at 10 µM; 200,000 compounds, 1.5% hits; AID 1006, 2008;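 active means inhibition above about 50% when tested at 10 µM, limit read from the data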
PPC-1+TRAIL kill – compounds killing PPC-1 cancer cells with TRAIL present, primary screen, TRAIL potentiator project, ATPLite luminescence, uHTS; PPC-1 cells + TRAIL, ATPLite viability luminescence; cell killing (% activity), % at 4 µM or 5 µM; 220,000 compounds, 0.41% hits;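 active means cell killing above 50% in the first pass at 4 µM, then a duplicate retest at 5 µM averaging 50% or more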
HSP90 inh confirm – HSP90 inhibitors, confirmation, cell lysate, luminescence; rabbit reticulocyte lysate, luciferase refolding luminescence, 3 h; 2,300 compounds, 64% hits; inhibition, % at 5.9 µM; shares compounds with HSP90 refold inh; AID 1846, 2009; in the data active means inhibition above about 18%
luciferase ctr – firefly luciferase inhibitors, HSP90 counter-screen, confirmation, artefact control for HSP90 inhibitor project, biochemical, luminescence, triplicate; 2,300 compounds, 48% hits; shares compounds with HSP90 refold inh; inhibition, % at 5.9 µM; purified native firefly luciferase;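 active means inhibition above the mean inhibition of all tested sample wells plus 3 SD, cut at about 10% in these data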
Large screens that a line does not name were inactive (follow-up assays come after a bar, where shown).

COCCNC(=S)N/N=C/c1c2ccccc2cc2ccccc12	none (no result: FLuc stim CS, FLuc inhib CS, PPC-1+TRAIL kill)
C/C(=N\Nc1nc2ccccc2[nH]1)c1ccc2c(c1)OCO2	none
CC(C)OC(=O)Cn1nc(C(c2ccccc2)c2ccccc2)oc1=O	none (no result: FLuc stim CS, FLuc inhib CS, PPC-1+TRAIL kill)
CC(OC(=O)CCCCCN=C1NS(=O)(=O)c2ccccc21)C(=O)Nc1cc(Cl)cc(Cl)c1 (stereo unspecified)	none
Cc1ccc(-c2nc(-c3ccccn3)no2)cc1[N+](=O)[O-]	HSP90 refold inh 30, C8 TRAIL sens 52 (no result: FLuc stim CS, FLuc inhib CS) | HSP90 inh confirm 58 | luciferase ctr 52
COc1ccc2[nH]c3c(c2c1)CCN1C(=O)C(CC(=O)NCCC2=CCCCC2)C[C@H](C(=O)N2CCCCC2)[C@@]31C (stereo partly specified)	none (no result: FLuc stim CS, HSP90 refold inh, FLuc inhib CS, PPC-1+TRAIL kill)
CC(C)C(O)(CC#CCN1CCCC1)c1ccccc1 (stereo unspecified)	HSP90 refold inh 58.8 | HSP90 inh confirm inactive | luciferase ctr inactive
CCCCCCCCN1C(=O)[C@H](CC(=O)NCCCOCCCC)C[C@@]2(C(=O)OC)CCCCC=C12	none (no result: FLuc stim CS, HSP90 refold inh, FLuc inhib CS, PPC-1+TRAIL kill)
CC1(C)CC(=O)C/C(=N/Nc2nc3ccccc3s2)C1	HSP90 refold inh 22.3 | HSP90 inh confirm inactive | luciferase ctr inactive
COc1ccc(-c2noc(C3CCCN(C(=O)Nc4ccccc4)C3)n2)cc1 (stereo unspecified)	HSP90 refold inh 19 (no result: PPC-1+TRAIL kill) | HSP90 inh confirm inactive | luciferase ctr inactive
CC(C)c1cc(C(N)=O)c(NC(=O)c2cccc(COc3ccc(Cl)cc3)c2)s1	HSP90 refold inh 49.0 | HSP90 inh confirm 71.3 | luciferase ctr 68.6
CC1CCC/C(=N/Nc2nc3ccccc3s2)C1 (stereo unspecified)	HSP90 refold inh 46.8, FLuc inhib CS 71.5 | HSP90 inh confirm 25.0 | luciferase ctr 12.4
C[C@@H]1ON(C)[C@H]2C[C@H]3c4[nH]c5ccccc5c4CCN3C(=O)[C@@H]12	none (no result: FLuc stim CS, HSP90 refold inh, FLuc inhib CS, PPC-1+TRAIL kill)
COc1cccc(C(=O)O/N=C(\N)c2ccccn2)c1	HSP90 refold inh 67, C8 TRAIL sens 79 (no result: FLuc stim CS, FLuc inhib CS, PPC-1+TRAIL kill) | HSP90 inh confirm 85 | luciferase ctr 91
CCOc1ccc(-c2cnc3ccccc3n2)cc1	HSP90 refold inh 41.9, C8 TRAIL sens 65.9 (no result: FLuc stim CS, FLuc inhib CS) | HSP90 inh confirm 86.4 | luciferase ctr 79.7
CC(c1ccccc1)n1c(-c2cccs2)nc2c(c(=O)c3ccccc3n2C)c1=O (stereo unspecified)	HSP90 refold inh 25 (no result: FLuc stim CS, FLuc inhib CS) | HSP90 inh confirm inactive | luciferase ctr inactive
COc1ccc(NC(=O)N2CCCC(c3nc(-c4ccc(OC)cc4)no3)C2)cc1 (stereo unspecified)	HSP90 refold inh 21 | HSP90 inh confirm inactive | luciferase ctr inactive
CC(C)(C)OC(=O)N1CCC[C@H]1c1nnc(SCC(=O)Nc2ccc(Br)cc2)o1	none (no result: FLuc stim CS, FLuc inhib CS)
O=C(OCC(=O)c1ccc(Cl)s1)c1cnccn1	none (no result: FLuc stim CS, FLuc inhib CS, PPC-1+TRAIL kill)
Cc1ccc(-c2nn3c(C)nnc3c3ccccc23)cc1S(=O)(=O)NCCN1CCOCC1	none
CCCCCn1c(SCC(=O)c2ccccc2)nc2cc(C(=O)NCC3CCCO3)ccc2c1=O (stereo unspecified)	none (no result: FLuc stim CS, HSP90 refold inh, FLuc inhib CS, PPC-1+TRAIL kill)
Cc1cccc(N=C/C(C(=O)C(F)(F)F)=C(\O)c2ccco2)c1	none
Cc1ccc(Nc2nc(-c3sc(NC(=O)c4cccc(Cl)c4)nc3C)cs2)cc1	HSP90 refold inh 70.3 (no result: C8 TRAIL sens) | HSP90 inh confirm 46.5 | luciferase ctr inactive
COc1ccccc1/C=N\N=C(\N)c1ccccn1	HSP90 refold inh 25 | HSP90 inh confirm inactive | luciferase ctr inactive
COc1ccc(NC(=O)N2CCCC(c3nc(-c4ccc(C(C)C)cc4)no3)C2)cc1 (stereo unspecified)	HSP90 refold inh 65 | HSP90 inh confirm inactive | luciferase ctr inactive
Cc1nnc(NC(=O)CSc2ccc(-c3ccc(Cl)cc3)nn2)s1	none
CCC/C=N/Nc1nc2ccccc2s1	HSP90 refold inh 19.8 | HSP90 inh confirm inactive | luciferase ctr inactive
COC(=O)c1ccc(NC(=O)c2sc3nc(-c4ccccc4)cn3c2C)cc1	HSP90 refold inh 20.7 | HSP90 inh confirm 17.7 | luciferase ctr inactive
COC(=O)c1ccccc1OCCCOc1ccc(C=O)cc1OC	HSP90 refold inh 60 | HSP90 inh confirm 70 | luciferase ctr inactive
